Common to all, as to assay type: functional
For assay [1], the system named is Rattus norvegicus. Nature of the assay: Antiinflammatory activity in immature rat assessed as inhibition of cantharidin-induced inflammation at 888 ug administered topically to outer surface of ear after 72 hrs relative to control. In a few lines: (§1)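 Test compounds applied topically to outer ear surface together with cantharidin, groups of 8-10 immature rats (50-60 g). Controls: vehicle-only group and cantharidin-only group. […] Significance vs irritant group by Student's t test or Fieller's theorem.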

Assay [2] deals with Rattus norvegicus. Nature of the assay: Antiinflammatory activity in immature rat assessed as inhibition of cantharidin-induced inflammation at 924 ug administered topically to outer surface of ear after 72 hrs relative to control. In a few lines:
as §1

The subject of assay [3] is Rattus norvegicus. Nature of the assay: Antiinflammatory activity in immature rat assessed as inhibition of cantharidin-induced inflammation at 100 ug administered topically to outer surface of ear after 72 hrs relative to control. In a few lines: as §1
Assay [4] concerns Rattus norvegicus. Nature of the assay: Antiinflammatory activity in immature rat assessed as inhibition of cantharidin-induced inflammation at 800 ug administered topically to outer surface of ear after 72 hrs relative to control. In a few lines: as §1
In assay [5] the test system is Rattus norvegicus. Nature of the assay: Antiinflammatory activity in immature rat assessed as inhibition of cantharidin-induced inflammation at 400 ug administered topically to outer surface of ear after 72 hrs relative to control. In a few lines: as §1
Assay [6] deals with Rattus norvegicus. Nature of the assay: Antiinflammatory activity in immature rat assessed as inhibition of cantharidin-induced inflammation at 200 ug administered topically to outer surface of ear after 72 hrs relative to control. Put shortly: as §1
For assay [7], the system named is Rattus norvegicus. Nature of the assay: Antiinflammatory activity in immature rat assessed as inhibition of cantharidin-induced inflammation at 50 ug administered topically to outer surface of ear after 72 hrs relative to control. In a few lines:
as §1

Assay [8] deals with Rattus norvegicus. Nature of the assay: Antiinflammatory activity in rat assessed as reduction in dry ganuloma tissue surrounding implanted cotton pellet at 2000 ug per pellet after 72 hrs relative to control. Also on record: scale not given: the % may be the effect or the level left. In a few lines: (§2)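 Compound dissolved in ethanol, applied to cotton pellets and dried at room temperature. Two pellets implanted sc per rat, ten rats per dose group. Pellets removed at autopsy 72 h later. Activity read as reduction in dry granuloma tissue around pellets vs control group. Significance by Student's t test or Fieller's theorem.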

The subject of assay [9] is Rattus norvegicus. Nature of the assay: Antiinflammatory activity in rat assessed as reduction in dry ganuloma tissue surrounding implanted cotton pellet at 4000 ug per pellet after 72 hrs relative to control. Also noted: scale not given: the % may be the effect or the level left. Put shortly:
as §2

Assay [10] concerns Rattus norvegicus. Nature of the assay: Antiinflammatory activity in rat assessed as reduction in dry ganuloma tissue surrounding implanted cotton pellet at 1000 ug per pellet after 72 hrs relative to control. Also noted: scale not given: the % may be the effect or the level left. Put shortly:
as §2

Assay [11] deals with Rattus norvegicus. Nature of the assay: Antiinflammatory activity in rat assessed as reduction in dry ganuloma tissue surrounding implanted cotton pellet at 8000 ug per pellet after 72 hrs relative to control. Also noted: scale not given: the % may be the effect or the level left. In a few lines:
as §2

Assay [12] has as its system Rattus norvegicus. Nature of the assay: Antiinflammatory activity in rat assessed as reduction in dry ganuloma tissue surrounding implanted cotton pellet at 40 ug per pellet after 72 hrs relative to control. Also noted: scale not given: the % may be the effect or the level left. Put shortly:
as §2

For assay [13], the system named is Rattus norvegicus. Nature of the assay: Antiinflammatory activity in rat assessed as reduction in dry ganuloma tissue surrounding implanted cotton pellet at 10 ug per pellet after 72 hrs relative to control. Also noted: scale not given: the % may be the effect or the level left. Put shortly: as §2
The subject of assay [14] is Rattus norvegicus. Nature of the assay: Antiinflammatory activity in immature rat assessed as inhibition of cantharidin-induced inflammation at 80 ug administered topically to outer surface of ear after 72 hrs relative to control. Put shortly: as §1
Assay [15] concerns Rattus norvegicus. Nature of the assay: Antiinflammatory activity in immature rat assessed as inhibition of cantharidin-induced inflammation at 40 ug administered topically to outer surface of ear after 72 hrs relative to control. Put shortly:
as §1

Assay [16] concerns Rattus norvegicus. Nature of the assay: Antiinflammatory activity in rat assessed as reduction in dry ganuloma tissue surrounding implanted cotton pellet at 20 ug per pellet after 72 hrs relative to control. Also on record: scale not given: the % may be the effect or the level left. In a few lines: as §2
In assay [17] the test system is Rattus norvegicus. Nature of the assay: Antiinflammatory activity in immature rat assessed as inhibition of cantharidin-induced inflammation at 20 ug administered topically to outer surface of ear after 72 hrs relative to control. In a few lines:
as §1

Assay [18] has as its system Rattus norvegicus. Nature of the assay: Antiinflammatory activity in rat assessed as reduction in dry ganuloma tissue surrounding implanted cotton pellet at 80 ug per pellet after 72 hrs relative to control. Also noted: scale not given: the % may be the effect or the level left. Put shortly: as §2
The subject of assay [19] is Rattus norvegicus. Nature of the assay: Antiinflammatory activity in immature rat assessed as inhibition of cantharidin-induced inflammation at 5 ug administered topically to outer surface of ear after 72 hrs relative to control. Put shortly:
as §1

Assay [20] deals with Rattus norvegicus. Nature of the assay: Antiinflammatory activity in immature rat assessed as inhibition of cantharidin-induced inflammation at 10 ug administered topically to outer surface of ear after 72 hrs relative to control. Put shortly: as §1

22 molecules from ChEMBL document CHEMBL3272292, “2-(2-Aminoethylamino)-1,2-diphenylethanol derivatives, a new class of topical antiinflammatory agents” (1977) can be followed below.

With `CC12C(=O)N(CCNC(c3ccccc3)C(O)c3ccccc3)C(=O)C1(C)C1CCC2O1` (stereo not drawn), the “inhibition (INH)” value in assay [1] is listed as 0%.
For `CC1(C(=O)O)C2CCC(O2)C1(C)C(=O)NCCNC(c1ccccc1)C(O)c1ccccc1` (stereo not drawn), the “inhibition (INH)” value in assay [2] turned out to be 67%.
As for `O[C@@H](c1ccccc1)[C@@H](NCCN[C@@H](c1ccccc1)[C@@H](O)c1ccccc1)c1ccccc1`, the “inhibition (INH)” value stood at 0% in assay [3]; 0% in [4]; 5% in assay [5]; 17% in assay [6]; 14% in [7].
Take `NCCN[C@@H](c1ccccc1)[C@@H](O)c1ccccc1` (racemic): the “inhibition (INH)” value in assay [3] was 19%; in assay [4], 88%; in assay [5], 72%; in [6] it was 46%; in [7], 19%. For the same molecule, the Activity in [8] is given as 28%; in assay [9] it was 44%; in assay [10] it was 19%; in assay [11], 49%.
For `NCCN[C@@H](c1ccccc1)[C@H](O)c1ccccc1` (racemic), the “inhibition (INH)” value in assay [3] was 7%; in assay [4], 88%; in assay [5], 56%; in assay [6], 9%.
Regarding `CN(C)CCN[C@@H](c1ccccc1)[C@@H](O)c1ccccc1` (racemic), the “inhibition (INH)” value in assay [3] is 0%; in assay [4], 0%; in assay [5], 0%; in [6] it was 8%; in [7], 0%.
In the case of `NCCN[C@@H](c1ccccc1)[C@@H](O)c1ccc(Cl)cc1` (racemic), the “inhibition (INH)” value stood at 23% in [3]; 90% in assay [4]; 64% in assay [5]; 35% in assay [6]; 20% in [7].
As for `NCCN[C@@H](c1ccc(Cl)cc1)[C@@H](O)c1ccccc1` (racemic), the “inhibition (INH)” value in [3] is given as 0%; in [4], 89%; in [5] it was 35%; in [6], 12%; in [7], 3%.
Take `NCCCN[C@@H](c1ccccc1)[C@@H](O)c1ccccc1` (racemic): the “inhibition (INH)” value in assay [3] was 8%; in assay [4], 51%; in assay [5], 29%; in assay [6] it was 21%; in assay [7], 0%.
Taken in the same sequence, the figures for `CC(=O)NCCN(C(C)=O)[C@@H](c1ccccc1)[C@@H](O)c1ccccc1` (racemic) were 11%, 40%, 0%, 9% and 0%.
The matching figures for `CC(=O)NCCN[C@@H](c1ccccc1)[C@@H](O)c1ccccc1` (racemic): 3%, 5%, 3%, 0% and 0%.
Taken in the same sequence, the figures for `CC(=O)NCCN(C(C)=O)[C@@H](c1ccccc1)[C@@H](OC(C)=O)c1ccccc1` (racemic) were 13%, 0%, 13%, 7% and 6%.
`NCCN[C@@H](c1ccc(Cl)cc1)[C@@H](O)c1ccc(Cl)cc1` (racemic): the “inhibition (INH)” value in assay [3] is on record as 10%; in assay [4], 17%; in assay [5], 15%; in assay [6], 16%; in assay [7], 16%.
In the case of `Cc1ccc([C@H](O)[C@@H](NCCN)c2ccccc2)cc1` (racemic), the “inhibition (INH)” value in assay [3] is on record as 9%; in [4] it was 68%; in [5], 53%; in assay [6] it was 5%; in assay [7], 12%.
Turning to `CN(C)CCCN[C@@H](c1ccccc1)[C@@H](O)c1ccccc1` (racemic), the “inhibition (INH)” value in [3] is given as 0%; in assay [4] it was 32%; in assay [5], 9%; in [6] it was 16%; in assay [7], 9%.
On to `NCCCCN[C@@H](c1ccccc1)[C@@H](O)c1ccccc1` (racemic), for which the “inhibition (INH)” value in assay [3] is reported as 5%; in assay [4], 87%; in assay [5] it was 54%; in assay [6] it was 37%; in [7] it was 10%.
The matching figures for `CNCCN[C@@H](c1ccccc1)[C@@H](O)c1ccccc1` (racemic): 20%, 26%, 6%, 20% and 15%.
Taken in the same sequence, the figures for `CN(CCN)[C@@H](c1ccccc1)[C@@H](O)c1ccccc1` (racemic) were 8%, 41%, 11%, 1% and 0%.
For the molecule `CC(C)=NCCN[C@@H](c1ccccc1)[C@@H](O)c1ccccc1` (relative stereo), the “inhibition (INH)” value in assay [3] was found to be 13%; in [4], 87%; in [5] it was 59%; in [6] it was 10%; in assay [7], 14%.
As for `NCCNC(c1ccccc1)C(O)c1ccccc1` (single isomer, unassigned; (+)), the “inhibition (INH)” value turned out to be 2% in assay [3], 96% in assay [4], 29% in assay [5] and 0% in [6].
Consider `NCCNC(c1ccccc1)C(O)c1ccccc1` (stereo in doubt; 8a), for which the “inhibition (INH)” value in assay [3] was 1%; in assay [4] it was 87%; in assay [5], 51%; in [6], 19%; in assay [7], 7%.
Regarding `C[C@@H]1C[C@H]2[C@@H]3CCC4=CC(=O)C=C[C@]4(C)[C@@]3(F)[C@@H](O)C[C@]2(C)[C@@]1(O)C(=O)CO` [DEXAMETHASONE], the Activity in assay [12] is on record as 34%; in [13], 16%; in assay [16], 28%; in assay [18] it was 49%. Moreover, the “inhibition (INH)” value amounted to 76% in assay [14]; 53% in assay [15]; 30% in [17]; 17% in assay [19]; 25% in assay [20].
